Converted amounts (≈) assume the structure as drawn.
Tests used:
[1] = target: T1, Cytochrome P450 11B2, mitochondrial (Homo sapiens, UniProt P19099); assay: Inhibition of human CYP11B2 expressed in human renal leiomyoblastoma cells harboring FDXR/FDX using 1-deoxycorticosterone as substrate by HTRF assay; assay type: cell-based
T1 sequence (P19099 whole entry): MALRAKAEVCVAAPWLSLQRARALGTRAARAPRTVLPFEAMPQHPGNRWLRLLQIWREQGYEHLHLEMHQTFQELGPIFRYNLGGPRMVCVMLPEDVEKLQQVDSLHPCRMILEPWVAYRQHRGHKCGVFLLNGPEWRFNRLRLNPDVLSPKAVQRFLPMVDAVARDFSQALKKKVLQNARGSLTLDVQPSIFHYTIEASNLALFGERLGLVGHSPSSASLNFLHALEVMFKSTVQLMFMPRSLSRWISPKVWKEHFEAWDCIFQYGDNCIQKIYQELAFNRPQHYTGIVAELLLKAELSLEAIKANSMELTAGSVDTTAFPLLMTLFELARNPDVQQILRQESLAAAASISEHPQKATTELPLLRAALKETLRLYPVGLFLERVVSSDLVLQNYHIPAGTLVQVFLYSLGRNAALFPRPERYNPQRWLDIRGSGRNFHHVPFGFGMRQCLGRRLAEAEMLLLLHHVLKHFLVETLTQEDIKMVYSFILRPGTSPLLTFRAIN
Method in brief: (§1)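 Cells with endogenous FDXR/FDX and no detectable CYP11B activity, stably transfected (CMV promoter, neomycin selection, G-418 400 µg/mL) with CYP11B1 or CYP11B2 of the named species. Assayed in DMEM/F12 with 2.5% charcoal-treated FCS. Substrate 1 µM 11-deoxycorticosterone (B2) or 11-deoxycortisol (B1), 16 hr. Aldosterone or cortisol in supernatant measured by HTRF. IC50 from 4-parameter MMF fit; selectivity factor is the B1/B2 IC50 ratio.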

[2] = Selectivity ratio of IC50 for human CYP11B1 expressed in human renal leiomyoblastoma cells harboring FDXR/FDX to IC50 for human CYP11B2 expressed in human renal leiomyoblastoma cells harboring FDXR/FDX; assay type: cell-based; method in brief: as §1
[3] = Permeability of the compound measured at 18 hrs by PAMPA; assay type: ADME; conditions: read-out: permeability
Method in brief: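 PAMPA sandwich format. Donor: compound diluted to 150 μM (DMSO <2%) in 0.05 M MOPSO pH 6.5 with 0.5% glycocholic acid. Acceptor: 0.05 M MOPSO pH 6.5. Membrane of 10% egg lecithin with 0.5% cholesterol in dodecane. Donor measured at start; acceptor and donor measured at ~18 hr.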

[4] = Solubility of the compound in phosphate buffer at pH 6.5 shaken for 2 hrs followed by overnight incubation; assay type: physicochemical
Method in brief: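 Lyophilisation solubility assay run in duplicate from 10 mM DMSO stock. DMSO evaporated and residue redissolved in 0.05 M phosphate, pH 6.5. Stirred 1 hr, shaken 2 hr, left overnight, then filtered. Filtrate and a 1/10 dilution analysed by HPLC-UV against a four-point calibration.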

[5] = Intrinsic clearance in rat liver microsomes preincubated for 10 mins followed by NADPH regenerating system addition and measured up to 30 mins by LC/MS-MS analysis; assay type: ADME, Microsome
Method in brief: (§2)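 Liver microsomes at 0.5 mg protein/mL in 100 mM potassium phosphate, pH 7.4. Compound preincubated 10 min at 37 °C. Intrinsic clearance scaled using the well-stirred liver model.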

[6] = Plasma clearance in Wister-Han rat at 1 mg/kg, iv administered as single dose by LC/MS-MS analysis; assay type: ADME, organism-based; conditions: Wistar-Han
Method in brief: (§3)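 Male Wistar-Han rats, single dose. IV 1 mg/kg, compound at 0.5 mg/mL in NMP:saline 30/70 (v/v). Oral 3 mg/kg, 0.25 mg/mL in 2% Klucel with 0.1% Polysorbate 80. Three rats per time point. Heparinized blood taken at eight (iv) or seven (po) time points, plasma stored at -20 °C. Plasma levels by LC/MS-MS. Non-compartmental analysis.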

[7] = AUC (0 to infinity) in Wister-Han rat at 3 mg/kg, po administered as single dose by LC/MS-MS analysis; assay type: ADME, organism-based; design: dose 3 mg/kg, route oral, time infinity; conditions: Wistar-Han, in vivo; method in brief: as §3
[8] = Oral bioavailability in Wister-Han rat at 3 mg/kg administered as single dose by LC/MS-MS analysis; assay type: ADME, organism-based; conditions: Wistar-Han, in vivo; method in brief: as §3
[9] = Protein binding in rat plasma assessed as unbound fraction at 1 uM by micro-equilibrium dialysis based LC-MS/MS analysis; assay type: ADME, cell-free
Method in brief: (§4)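 Equilibrium dialysis of pooled rat or cynomolgus plasma against Soerensen buffer pH 7.4, 12–14 kDa cut-off membrane. Compounds tested in cassettes of 2–5 at 1 μM initial total concentration, with diazepam as control. Dialysis 5 hr at 37 °C under 5% CO₂. Unbound percentage by LC/MS-MS.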

[10] = Protein binding in cynomolgus monkey plasma assessed as unbound fraction at 1 uM by micro-equilibrium dialysis based LC-MS/MS analysis; assay type: ADME, cell-free, Macaca fascicularis; method in brief: as §4
[11] = Intrinsic clearance in rat hepatocytes; assay type: ADME, cell-based, Hepatocyte; conditions: read-out: CLH
[12] = Intrinsic clearance in cynomolgus monkey hepatocytes; assay type: ADME, cell-based, Macaca fascicularis, Hepatocyte; conditions: read-out: CLH
[13] = Plasma clearance in iv dosed cynomolgus monkey; assay type: ADME, organism-based, Macaca fascicularis
[14] = Dose normalized AUC in cynomolgus monkey; assay type: ADME, Macaca fascicularis; conditions: in vivo
[15] = Dose normalized AUC in Wister-Han rat at 1 mg/kg, iv or 3 mg/kg, po administered as single dose by LC/MS-MS analysis; assay type: ADME, organism-based; conditions: in vivo; method in brief: as §3
[16] = Oral bioavailability in cynomolgus monkey; assay type: ADME, organism-based, Macaca fascicularis; conditions: in vivo
[17] = Inhibition of cynomolgus monkey CYP11B2 expressed in human G401 cells using 1-deoxycorticosterone as substrate by HTRF assay; assay type: cell-based, Macaca fascicularis; conditions: g-401; method in brief: as §1
[18] = Selectivity ratio of IC50 for cynomolgus monkey CYP11B1 expressed in human G401 cells to IC50 for cynomolgus monkey CYP11B2 expressed in human G401 cells; assay type: cell-based; method in brief: as §1
[19] = target: T2, Cytochrome P450 11B1, mitochondrial (Homo sapiens, UniProt P15538); assay: Inhibition of human CYP11B1 expressed in human renal leiomyoblastoma cells harboring FDXR/FDX using 1-deoxycortisol as substrate by HTRF assay; assay type: ADME, cell-based; method in brief: as §1
T2 sequence (P15538 whole entry): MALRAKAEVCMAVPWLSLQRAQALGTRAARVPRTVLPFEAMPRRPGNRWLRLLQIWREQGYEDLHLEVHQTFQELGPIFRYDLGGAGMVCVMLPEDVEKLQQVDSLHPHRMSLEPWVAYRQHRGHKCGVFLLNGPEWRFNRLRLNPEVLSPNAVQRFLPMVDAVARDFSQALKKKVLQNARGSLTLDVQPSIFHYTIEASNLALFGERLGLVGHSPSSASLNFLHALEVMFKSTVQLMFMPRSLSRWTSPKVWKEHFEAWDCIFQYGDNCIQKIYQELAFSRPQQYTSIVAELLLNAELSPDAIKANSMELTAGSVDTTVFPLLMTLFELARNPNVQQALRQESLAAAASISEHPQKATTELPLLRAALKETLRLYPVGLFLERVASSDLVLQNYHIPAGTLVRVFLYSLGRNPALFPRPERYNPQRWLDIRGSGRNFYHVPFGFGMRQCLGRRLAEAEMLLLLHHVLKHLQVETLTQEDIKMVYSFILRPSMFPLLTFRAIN

[20] = Intrinsic clearance in human liver microsomes preincubated for 10 mins followed by NADPH regenerating system addition and measured up to 30 mins by LC/MS-MS analysis; assay type: ADME, Microsome; conditions: read-out: CLH; method in brief: as §2
[21] = Intrinsic clearance in mouse liver microsomes preincubated for 10 mins followed by NADPH regenerating system addition and measured up to 30 mins by LC/MS-MS analysis; assay type: ADME, Microsome; method in brief: as §2
[22] = Octanol-water distribution coefficient, log D of the compound by carrier-mediated distribution system; assay type: physicochemical

| Compound | IC50 [1] [nM] | Papp at 18 h [3] [×10⁻⁶ cm/s] | solubility at 2 h [4] [µg/mL] | predicted hepatic clearance (CLH) [5] [mL/min/kg] | clearance [6] [mL/min/kg] | AUC(0-inf) [7] [ng·h/mL] | bioavailability [8] [%] | IC50 [17] [nM] | IC50 [19] [nM] | predicted hepatic clearance [20] [mL/min/kg] | Ratio IC50 [2] | Ratio IC50 [18] | other results |
| --- | --- | --- | --- | --- | --- | --- | --- | --- | --- | --- | --- | --- | --- |
| CC(=O)N[C@@H]1CCCc2c1cncc2N1CCc2cc(Cl)ccc2C1=O | 54 | – | – | < 20.2 | – | – | – | – | 3920 | 4.3 | 73 | – | – |
| Cc1ccncc1C(=O)N1CC(Oc2cncc(N3C(=O)c4ccc(Cl)cc4C3(C)C)c2)C1 | 4 | 5.4 | 290 (≈ 626 µM) | 10.4 | 15.8 | 1020 | 40 | 0.9 | – | – | 553 | 1770 | – |
| N#Cc1ccc2c(c1)CN(c1cccnc1)C2=O | 232 | – | – | – | – | – | – | – | 15500 | 8.7 | 67 | – | predicted hepatic clearance (CLH) [21]: 45.6 mL/min/kg; logD [22]: 1.35 |
| CS(=O)(=O)N[C@@H]1CCCc2c1cncc2N1CCc2cc(Cl)ccc2C1=O | 76 | – | – | < 20.2 | – | – | – | – | 5150 | < 3.5 | 68 | – | – |

Further lines, with some results ahead:

| IC50 [1] [nM] | Papp at 18 h [3] [×10⁻⁶ cm/s] | solubility at 2 h [4] [µg/mL] | predicted hepatic clearance (CLH) [5] [mL/min/kg] | clearance [6] [mL/min/kg] | AUC(0-inf) [7] [ng·h/mL] | bioavailability [8] [%] | IC50 [17] [nM] | IC50 [19] [nM] | predicted hepatic clearance [20] [mL/min/kg] | Compound | Ratio IC50 [2] | Ratio IC50 [18] | other results |
| --- | --- | --- | --- | --- | --- | --- | --- | --- | --- | --- | --- | --- | --- |
| 2 | 3.63 | 44 (≈ 92.2 µM) | 6.4 | 6.4 | 5660 | 69 | – | – | – | Cn1cc(C(=O)N2CC3(C2)CN(c2cncc(N4C(=O)c5ccc(Cl)cc5C4(C)C)c2)C3)cn1 | 5680 | – | fraction unbound at 1 µM [9]: 0.066; fraction unbound at 1 µM [10]: 0.036; CLint scaled [11]: < 4.4 mL/min/kg; CLint scaled [12]: < 3 mL/min/kg; clearance [13]: 2.1 mL/min/kg; AUC/dose [14]: 3111 kg·ng·h/mL/mg; AUC/dose [15]: 1889 kg·ng·h/mL/mg; bioavailability [16]: 37% |
| 16 | – | – | 0.87 | – | – | – | 1 | – | – | CCS(=O)(=O)N1CC2(CN(c3cncc(N4C(=O)c5ccc(Cl)cc5C4(C)C)c3)C2)C1 | 855 | 19700 | – |
| 9 | – | – | 17.7 | – | – | – | 3 | – | – | CC(=O)N1CCN(c2cncc(N3C(=O)c4ccc(Cl)cc4C3(C)C)c2)CC1 | 80 | 236 | – |
| 0.5 | 3.45 | 310 (≈ 686 µM) | 6.4 | 3.8 | 7880 | 60 | – | – | – | Cn1cc(C(=O)N2CC(Oc3cncc(N4C(=O)c5ccc(Cl)cc5C4(C)C)c3)C2)cn1 | 4160 | – | – |

Reference: ChEMBL document CHEMBL4616681, “Discovery of 3-Pyridyl Isoindolin-1-one Derivatives as Potent, Selective, and Orally Active Aldosterone Synthase (CYP11B2) Inhibitors” (J Med Chem, 2020)
